Active and inactive are the calls of the source. No cut-off for these calls is given here.
Tests used:
CCRF-CEM = assay: Antiproliferative activity against human CEM cells after 48 hrs by sulforhodamine B assay; type: functional, cell-based
MDA-MB-231 [1] = assay: Displacement of N,N'-ethylenebis(iodoacetamide) from colchicine-binding site of beta-tubulin in human MDA-MB-231 cells at 1000 times IC50 preincubated for after 2 hrs before N,N'-ethylenebis(iodoacetamide) addition measured after 1.5 hrs by chemiluminescence assay; type: cell-based
In short: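 EBI (100 μM final) added for 1.5 h at 37 °C; controls received 0.5% DMSO. Lysates (20 μg protein) run on 10% SDS-PAGE and blotted with anti-β-tubulin (TUB 2.1). β-tubulin–EBI adduct band detected by ECL.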

M21 [2] = assay: Cell cycle arrest in human M21 cells assessed as accumulation at G2/M phase at 5 times IC50 after 24 hrs using propidium iodide staining by flow cytometric analysis (reference value: 9%); type: functional
CHO-TAX 5-6 [3] = assay: Resistant ratio of IC50 for paclitaxel-resistant CHO-TAX 5-6 cells to IC50 for CHO cells; type: functional, Cricetulus griseus
In short: (§1)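 Ratio of the IC50 in the resistant line (CEM-VLB, CHO-TAX 5-6 or CHO-VV 3-2) to the IC50 in its parental line (CEM or CHO).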

HT-1080 [4] = assay: Antivasculogenic activity against human HT1080 cells xenografted in chicken chorioallantoic membrane assessed as inhibition of tumor growth at 3 ug per egg, iv measured on day 14 by CAM assay; type: functional
MDA-MB-231 [5] = assay: Antiproliferative activity against human MDA-MB-231 cells after 48 hrs by sulforhodamine B assay; type: functional, cell-based; settings: MDA-MB-231, 48 h
[6] = Antiproliferative activity against multidrug-resistant human CEM/VLB cells after 48 hrs by sulforhodamine B assay; type: functional
DU-145 = assay: Antiproliferative activity against human DU145 cells after 48 hrs by sulforhodamine B assay; type: functional, cell-based; settings: DU-145, 48 h
M21 [7] = assay: Disruption of cytoskeleton microtubule structure of human M21 cells at 5 times IC50 after 16 hrs by indirect immunofluorescence assay; type: functional, cell-based
In short: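 Fixed in 3.7% formaldehyde, permeabilized with saponin, and stained with anti-β-tubulin (TUB 2.1), Alexa-488 secondary and DAPI. Microtubule structure scored by fluorescence microscopy.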

CHO-VV 3-2 = assay: Antiproliferative activity against colchicine- and vinblastine-resistant CHO-VV 3-2 cells after 48 hrs by sulforhodamine B assay; settings: Cricetulus griseus, CHO-VV 3-2, 48 h
MCF7 = assay: Antiproliferative activity against human MCF7 cells after 48 hrs by sulforhodamine B assay; type: functional, cell-based; settings: MCF7, 48 h
L1210 = assay: Antiproliferative activity against mouse L1210 cells after 48 hrs by sulforhodamine B assay; type: functional, cell-based; settings: L1210, 48 h
M21 [8] = assay: Cell cycle arrest in human M21 cells assessed as accumulation at S phase at 5 times IC50 after 24 hrs using propidium iodide staining by flow cytometric analysis (reference value: 30%); type: functional
M21 [9] = assay: Cell cycle arrest in human M21 cells assessed as accumulation at G0/G1 phase at 5 times IC50 after 24 hrs using propidium iodide staining by flow cytometric analysis (reference value: 61%); type: functional
[10] = Antiproliferative activity against mouse P388D1 cells after 48 hrs by sulforhodamine B assay; type: functional, cell-based; settings: P388D1, 48 h
[11] = Antiproliferative activity against mouse B16F0 cells after 48 hrs by sulforhodamine B assay; type: functional, cell-based; settings: B16F0, 48 h
HT-29 = assay: Antiproliferative activity against human HT-29 cells after 48 hrs by sulforhodamine B assay; type: functional, cell-based; settings: HT-29, 48 h
SK-OV-3 = assay: Antiproliferative activity against human SKOV3 cells after 48 hrs by sulforhodamine B assay; type: functional, cell-based; settings: SK-OV-3, 48 h
M21 [12] = assay: Antiproliferative activity against human M21 cells after 48 hrs by sulforhodamine B assay; type: functional, cell-based; settings: M21, 48 h
CHO-TAX 5-6 [13] = assay: Antiproliferative activity against paclitaxel-resistant CHO-TAX 5-6 cells after 48 hrs by sulforhodamine B assay; type: functional, cell-based; settings: Cricetulus griseus, CHO-TAX 5-6, 48 h
CEM-VLB = assay: Resistant ratio of IC50 for multidrug-resistant human CEM-VLB cells to IC50 for human CEM cells; type: functional; in short: as §1
[14] = Toxicity against fertilized chicken embryo assessed as mortality at 3 ug per egg, iv by CAM assay; type: organism-based, Gallus gallus; settings: in vivo, read-out: Activity
In short: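 Fertilized chicken eggs incubated 10 days with automatic turning, then static. HT-1080 cells (3.5 × 10^5 cells/egg) grafted onto exposed CAM. On day 11, drug in DMSO diluted into cremophor/ethanol/PBS (6.25/6.25/87.5 v/v) excipient, DMSO below 0.5%, 100 μL injected iv into 10-12 eggs. Eggs incubated to day 17, dead embryos counted. Untreated eggs used for normalization. Two independent experiments, at least 10 eggs each.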

CHO = assay: Antiproliferative activity against CHO cells after 48 hrs by sulforhodamine B assay; type: functional, cell-based; settings: Cricetulus griseus
K562 = assay: Antiproliferative activity against human K562 cells after 48 hrs by sulforhodamine B assay; type: functional, cell-based; settings: K562, 48 h
HT-1080 [15] = assay: Antiproliferative activity against human HT1080 cells after 48 hrs by sulforhodamine B assay; type: functional, cell-based; settings: HT-1080, 48 h

| Compound | inhibition (MDA-MB-231 [1]) | Activity (M21 [2]) [%] | Activity (M21 [7]) | IC50 (MCF7) [nM] | Activity (M21 [8]) [%] | Activity (M21 [9]) [%] | IC50 (HT-29) [nM] | IC50 (M21 [12]) [nM] | also measured |
| --- | --- | --- | --- | --- | --- | --- | --- | --- | --- |
| O=C1NCCN1c1ccc(S(=O)(=O)Oc2cc(Cl)cc(Cl)c2)cc1 | Active | 79 | Active | 18 | 20 | 1 | 10 | 8.2 | IC50 (CCRF-CEM): 16 nM; Ratio IC50 (CHO-TAX 5-6 [3]): 0.36; Activity (HT-1080 [4]): inactive; IC50 (MDA-MB-231 [5]): 26 nM; IC50 [6]: 19 nM; IC50 (DU-145): 66 nM; IC50 (CHO-VV 3-2): 20 nM; IC50 (L1210): 9.6 nM; IC50 [10]: 7.4 nM; IC50 [11]: 41 nM; IC50 (SK-OV-3): 16 nM; IC50 (CHO-TAX 5-6 [13]): 6.1 nM; Ratio IC50 (CEM-VLB): 1.2; mortality [14]: 29%; IC50 (CHO): 17 nM; IC50 (K562): 7.2 nM; IC50 (HT-1080 [15]): 18 nM |
| O=C1NCCN1c1ccc(S(=O)(=O)Oc2ccc(F)cc2)cc1 | Active | 28 | Active | 170 | 21 | 51 | 120 | 89 | IC50 (CCRF-CEM): 200 nM; Ratio IC50 (CHO-TAX 5-6 [3]): 0.37; Activity (HT-1080 [4]): inactive; IC50 (MDA-MB-231 [5]): 360 nM; IC50 [6]: 270 nM; IC50 (DU-145): 550 nM; IC50 (CHO-VV 3-2): 260 nM; IC50 (L1210): 140 nM; IC50 [10]: 240 nM; IC50 [11]: 250 nM; IC50 (SK-OV-3): 210 nM; IC50 (CHO-TAX 5-6 [13]): 86 nM; Ratio IC50 (CEM-VLB): 1.4; mortality [14]: 29%; IC50 (CHO): 230 nM; IC50 (K562): 180 nM; IC50 (HT-1080 [15]): 190 nM |
| CC(=O)O[C@H]1C(=O)[C@@]2(C)[C@H]([C@H](OC(=O)c3ccccc3)[C@]3(O)C[C@H](OC(=O)[C@H](O)[C@@H](NC(=O)c4ccccc4)c4ccccc4)C(C)=C1C3(C)C)[C@]1(OC(C)=O)CO[C@@H]1C[C@@H]2O [PACLITAXEL] |  |  |  |  |  |  |  |  | IC50 (CCRF-CEM): 0.27 nM; IC50 (DU-145): 1.3 nM; IC50 (CHO-VV 3-2): 140 nM; IC50 (L1210): 0.4 nM; IC50 [10]: 35 nM; IC50 [11]: 28 nM; IC50 (SK-OV-3): 2.6 nM; IC50 (CHO-TAX 5-6 [13]): 520 nM; IC50 (CHO): 170 nM; IC50 (K562): 0.71 nM; IC50 (HT-1080 [15]): 0.15 nM |
| CC[C@]1(O)C[C@@H]2CN(CCc3c([nH]c4ccccc34)[C@@](C(=O)OC)(c3cc4c(cc3OC)N(C)[C@H]3[C@@](O)(C(=O)OC)[C@H](OC(C)=O)[C@]5(CC)C=CCN6CC[C@]43[C@@H]65)C2)C1 [VINBLASTINE] |  |  |  |  |  |  |  |  | IC50 (CCRF-CEM): 0.38 nM; Ratio IC50 (CHO-TAX 5-6 [3]): 0.41; IC50 (MDA-MB-231 [5]): 0.12 nM; IC50 [6]: 600 nM; IC50 (DU-145): 0.063 nM; IC50 (CHO-VV 3-2): 66 nM; IC50 (L1210): 0.16 nM; IC50 [10]: 1.8 nM; IC50 [11]: 0.099 nM; IC50 (SK-OV-3): 0.039 nM; IC50 (CHO-TAX 5-6 [13]): 6.9 nM; Ratio IC50 (CEM-VLB): 1579; IC50 (CHO): 17 nM; IC50 (K562): 0.36 nM; IC50 (HT-1080 [15]): 0.099 nM |
| O=C1NCCN1c1ccc(S(=O)(=O)Oc2ccc(Cl)cc2)cc1 | Active | 100 | Active | 88 | 0 | 0 | 87 | 58 |  |
| CCCc1ccccc1OS(=O)(=O)c1ccc(N2CCNC2=O)cc1 | Active | 100 | Active | 69 | 0 | 0 | 76 | 61 |  |
| O=C1NCCN1c1ccc(S(=O)(=O)Oc2ccc(F)c(F)c2)cc1 | Active | 72 | Active | 100 | 26 | 2 | 75 | 47 |  |
| CCc1ccccc1OS(=O)(=O)c1ccc(N2CCNC2=O)cc1 | Active | 100 | Active | 87 | 0 | 0 | 61 | 52 |  |
| CCOc1ccccc1OS(=O)(=O)c1ccc(N2CCNC2=O)cc1 | Active | 80 | Active | 83 | 19 | 1 | 40 | 24 |  |
| CCCc1ccc(OS(=O)(=O)c2ccc(N3CCNC3=O)cc2)cc1 | Active | 81 | Active | 110 | 18 | 1 | 77 | 59 |  |
| O=C1NCCN1c1ccc(S(=O)(=O)Oc2cc(F)cc(F)c2)cc1 | Active | 59 | Active | 47 | 29 | 12 | 36 | 15 |  |
| O=C1NCCN1c1ccc(S(=O)(=O)Oc2ccccc2I)cc1 | Active | 71 | Active | 71 | 25 | 4 | 55 | 40 |  |
| Cc1ccc(OS(=O)(=O)c2ccc(N3CCNC3=O)cc2)c(C)c1 | Active | 100 | Active | 50 | 0 | 0 | 51 | 39 |  |
| Cc1ccc(OS(=O)(=O)c2ccc(N3CCNC3=O)cc2)cc1 | inactive | 55 | Active | 150 | 13 | 32 | 120 | 93 |  |
| COc1cc2c(c(OC)c1OC)-c1ccc(OC)c(=O)cc1[C@@H](NC(C)=O)CC2 [COLCHICINE] |  |  |  |  |  |  |  |  | IC50 (CCRF-CEM): 7.9 nM; IC50 (MDA-MB-231 [5]): 2.9 nM; IC50 [6]: 360 nM; IC50 (CHO-VV 3-2): 620 nM; IC50 (L1210): 6.9 nM; IC50 [10]: 28 nM; IC50 [11]: 13 nM; IC50 (SK-OV-3): 2.1 nM; IC50 (CHO-TAX 5-6 [13]): 140 nM; IC50 (CHO): 220 nM; IC50 (K562): 6.8 nM; IC50 (HT-1080 [15]): 1.1 nM |
| O=C1NCCN1c1ccc(S(=O)(=O)Oc2ccccc2Cl)cc1 | Active | 83 | Active | 73 | 15 | 2 | 66 | 45 |  |
| Cc1cc(C)c(OS(=O)(=O)c2ccc(N3CCNC3=O)cc2)cc1C | Active | 79 | Active | 66 | 20 | 1 | 42 | 41 |  |
| O=C1NCCN1c1ccc(S(=O)(=O)Oc2cccc([N+](=O)[O-])c2)cc1 | Active | 31 | Active | 60 | 13 | 56 | 100 | 48 |  |
| O=C1NCCN1c1ccc(S(=O)(=O)Oc2ccc(F)cc2F)cc1 | Active | 72 | Active | 55 | 26 | 2 | 41 | 35 |  |

From ChEMBL document CHEMBL1799919, “Design, synthesis, biological evaluation, and structure-activity relationships of substituted phenyl 4-(2-oxoimidazolidin-1-yl)benzenesulfonates as new tubulin inhibitors mimicking combretastatin A-4” (J Med Chem, 2011)
